Results taken from ChEMBL document CHEMBL1141843, “Sesquiterpene esters from Celastrus orbiculatus and their structure-activity relationship on the modulation of multidrug resistance” (J Nat Prod, 1999).

Experiments:
[1] = Cytotoxicity against vinblastine resistant human KBV1 cells after 48 hrs in presence of 100 nM vinblastine by SRB method; assay type: functional, cell-based; conditions: KB-V1, 48 h
How it was run: (§1)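 KB-3-1 and KB-V1 cells grown in DMEM with 2 mM L-glutamine and 10% heat-inactivated FCS at 37 °C, 5% CO2. KB-V1 kept under VLB. 2.5-5.0×10^3 cells/well seeded in 5% FCS medium, attached overnight, then exposed to compound for 48 h. Vehicle was DMSO or MeOH, final <0.5%. Read by SRB: TCA fixation, 0.4% SRB stain, Tris solubilization, absorbance at 570 nm. Mean ± S.D. of two experiments.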

[2] = Cytotoxicity against human KB31 cells after 48 hrs by SRB method; assay type: functional, cell-based; conditions: KB 3-1, 48 h; how it was run: as §1
KB-V1 [3] = assay: Reversal of P-glycoprotein-mediated multidrug resistance assessed as ratio of taxol IC50 for drug-resistant human KB-V1 cells to taxol IC50 for human drug-sensitive KB-3-1 cells at 10 uM after 48 hrs by SRB method; assay type: cell-based
How it was run: (§2)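 KB-3-1 and resistant KB-V1 cells seeded overnight, then treated for 48 h with a concentration range of adriamycin, vinblastine or taxol plus 10 μM modulator. Growth read by SRB at 570 nm and IC50 taken against vehicle controls. Relative resistance = IC50 in KB-V1 / IC50 in KB-3-1.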

KB-V1 [4] = assay: Reversal of P-glycoprotein-mediated multidrug resistance assessed as ratio of vinblastine IC50 for drug-resistant human KB-V1 cells to vinblastine IC50 for human drug-sensitive KB-3-1 cells at 10 uM after 48 hrs by SRB method; assay type: cell-based; how it was run: as §2
KB-V1 [5] = assay: Reversal of P-glycoprotein-mediated multidrug resistance assessed as ratio of IC50 for human KB-V1 cells to IC50 for human KB-V1 cells in presence of 100 nM vinblastine; assay type: cell-based
How it was run: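 KB-V1 cells given compound alone or with 100 nM vinblastine for 48 h. Growth read by SRB at 570 nm and IC50 taken against vehicle controls. Enhancement factor = IC50 in KB-V1 without VLB / IC50 with VLB. Mean ± S.D. of two experiments.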

KB-V1 [6] = assay: Reversal of P-glycoprotein-mediated multidrug resistance assessed as ratio of adriamycin IC50 for drug-resistant human KB-V1 cells to adriamycin IC50 for human drug-sensitive KB-3-1 cells at 10 uM after 48 hrs by SRB method; assay type: cell-based; how it was run: as §2
[7] = Cytotoxicity against vinblastine resistant human KBV1 cells after 48 hrs by SRB method; assay type: functional, cell-based; conditions: KB-V1, 48 h; how it was run: as §1

Compound | IC50 [1] | IC50 [2] | Ratio IC50 (KB-V1 [3]) | Ratio IC50 (KB-V1 [4]) | Ratio IC50 (KB-V1 [5]) | Ratio IC50 (KB-V1 [6]) | IC50 [7]
CC(=O)OC[C@]12[C@@H](OC(=O)c3ccccc3)C[C@@H]3[C@@H](OC(C)=O)[C@]1(OC3(C)C)[C@H](C)C[C@H](OC(=O)c1ccccc1)[C@@H]2OC(C)=O | 0.5 µM | 27.3 µM | 3.9 | 2.7 | 57.2 | 1.4 | 28.6 µM
CC(=O)OC[C@@]12[C@@H](OC(C)=O)CC[C@@H](C)[C@]13OC(C)(C)[C@H](C[C@@H]2OC(=O)c1ccccc1)[C@H]3OC(C)=O | 1 µM | 85.3 µM | 10 | 12.9 | 79.4 | 5.5 | 79.4 µM
CC(=O)O[C@H]1CC[C@@H](C)[C@]23OC(C)(C)[C@H](C[C@H](OC(=O)c4ccccc4)[C@]12C)[C@H]3OC(=O)c1ccccc1 | 1.9 µM | 10.5 µM | – | – | 6.4 | – | 12.3 µM
CC(=O)O[C@H]1C[C@@H](C)[C@]23OC(C)(C)[C@H](C[C@H](OC(=O)c4ccccc4)[C@]2(C)[C@H]1OC(C)=O)[C@H]3OC(C)=O | 0.4 µM | 41.3 µM | 3.7 | 2.3 | 87 | 8.3 | 34.8 µM
CC(=O)O[C@H]1C[C@@H](C)[C@]23OC(C)(C)[C@H](C[C@H](OC(=O)c4ccccc4)[C@]2(C)[C@H]1OC(C)=O)[C@H]3OC(=O)c1ccccc1 [ORBICULIN A] | 0.4 µM | 31.6 µM | 1.2 | 0.9 | 80 | 3 | 32 µM
CC(=O)O[C@H]1CC[C@@H](C)[C@]23OC(C)(C)[C@H](C[C@H](OC(=O)c4ccccc4)[C@]12C)[C@H]3OC(=O)c1ccco1 [ORBICULIN B] | 19.6 µM | 268 µM | – | – | 12.5 | – | 246 µM
CC(=O)O[C@H]1CC[C@@H](C)[C@]23OC(C)(C)[C@H](C[C@H](OC(=O)c4ccco4)[C@]12C)[C@H]3OC(=O)c1ccccc1 [ORBICULIN C] | 1 µM | 8.6 µM | – | – | 9.6 | – | 9.6 µM
CC(=O)O[C@H]1CC[C@@H](C)[C@]23OC(C)(C)[C@H](C[C@H](OC(=O)c4ccco4)[C@]12C)[C@H]3OC(=O)c1ccco1 [ORBICULIN D] | 1.2 µM | 16.8 µM | – | – | 14.8 | – | 17.8 µM
CC(=O)O[C@H]1C[C@@H](C)[C@]23OC(C)(C)[C@H](C[C@H](OC(=O)c4ccccc4)[C@]2(C)[C@H]1OC(C)=O)[C@H]3OC(=O)c1ccco1 [ORBICULIN E] | 0.5 µM | 28.3 µM | 2.6 | 1.6 | 66.2 | 1.8 | 33.1 µM
CC(=O)O[C@H]1[C@@H](OC(=O)c2ccco2)C[C@@H](C)[C@]23OC(C)(C)[C@H](C[C@H](OC(=O)c4ccccc4)[C@]12C)[C@H]3OC(=O)c1ccco1 [ORBICULIN F] | 1.1 µM | 32.4 µM | 11 | 8.9 | 35.7 | 4.4 | 39.3 µM
CC(=O)O[C@H]1[C@@H](OC(=O)c2ccccc2)C[C@@H](C)[C@]23OC(C)(C)[C@H](C[C@H](OC(=O)c4ccccc4)[C@]12C)[C@H]3OC(=O)c1ccccc1 [ORBICULIN G] | 4.8 µM | 26.4 µM | 143 | 168 | 5.9 | 153 | 28.6 µM
